Measurements gathered from unrelated publications.
Compare with care: the assays were run in different laboratories.
Target: NT-3 growth factor receptor (NTRK3, Homo sapiens, UniProt Q16288)

| Compound | test | setting | remaining binding |
| --- | --- | --- | --- |
| CNC(=O)[C@@H]1CC[C@@H](n2c(-c3ccc4cnccc4c3)nc3ccc(C(=O)NCc4cccc(C(N)=O)c4)cc32)C1 | binding, competition with immobilised ligand | 1 µM | 100% |
| O=c1nc(-c2ccccn2)sc2ccccc12 | cell-free assay, competition with immobilised ligand | 1 µM | 72% |
| C=CC(=O)N1CCC(C(=O)NCC(=O)N2CCN(c3nc(-c4cnc(N)nc4C(F)F)nc(N4CCOCC4)n3)CC2)CC1 | binding, competition with immobilised ligand | 1 µM | 86% |
| N[C@@H]1CCN(c2nccc(-c3cnn4ncccc34)n2)C1 | binding | 1 µM | 100% |
| Cc1cc(NC(=O)c2cccc(S(F)(F)(F)(F)F)c2)cc(-n2ccn3nc(-c4cccnc4)cc23)c1 | cell-free assay, competition with immobilised ligand | 1 µM | 27.2% |
| c1cncc(-c2cccc(Nc3nccc(NC4CCCCC4)n3)c2)c1 | binding, competition with immobilised ligand | 10 µM | 27% |
| O=C(c1ccc(Nc2ncc(Cl)c(-c3cc4ccccc4s3)n2)cc1)N1CCC(N2CCCC2)CC1 | binding, competition with immobilised ligand | 1 µM | 36% |
| Cn1cc(Cl)c2c(Oc3c(F)cc(Nc4cc(Cl)nc(N)n4)cc3F)ccnc21 | cell-free assay, competition with immobilised ligand | 0.1 µM | 76% |
| O=C(NCCCN1CCOCC1)c1ccc(Nc2nccc(-c3cc4ccccc4s3)n2)cc1 | binding, competition with immobilised ligand | 1 µM | 75% |
| COc1ccnn2ncc(-c3ccnc(N(C)C)n3)c12 | binding | 1 µM | 81% |
| CSc1cccnc1N1CCN(Cc2nc3ccccc3[nH]2)CC1 | cell-free assay, competition with immobilised ligand | 1 µM | 83% |
| COc1cnc(Nc2cccc(S(N)(=O)=O)c2)nc1N1CCN(c2ccccc2)C(=O)C1 | binding, competition with immobilised ligand | 1 µM | 100% |
| CN(c1nccc(-c2cnn3ncccc23)n1)C1CC1 | binding | 1 µM | 100% |
| CC(=O)N1CCC(c2ccc(C(=O)NC(=N)N)cc2C(F)(F)F)CC1 | cell-free assay, competition with immobilised ligand | 1 µM | 100% |
| COc1ncc2cc3ccccc3nc2c1C#N | cell-free assay, competition with immobilised ligand | 5 µM | 74% |
| O=C(NCCCN1CCOCC1)c1ccc(Nc2ncc(Cl)c(-c3ccc(Cl)s3)n2)cc1 | binding, competition with immobilised ligand | 1 µM | 46% |
| CN(CCCC(F)(F)F)c1nccc(-c2cnn3ncccc23)n1 | binding | 1 µM | 100% |
| C[C@@H](c1ccc(-n2cnc3c(N)ncnc32)cc1)N1CCc2nn(C)c(Cc3ccccc3)c2C1=O | binding, competition with immobilised ligand | 0.1 µM | 40% |
| F[C@@H]1CCN(c2nccc(-c3cnn4ncccc34)n2)C1 | binding | 1 µM | 100% |
| O=C(Nc1cccnn1)N1CC(C/C=C/c2cncc(Oc3ccc(C(F)(F)F)cn3)n2)C1 | cell-free assay, competition with immobilised ligand | 1 µM | 85% |
| O=C(NCC1CCOCC1)c1n[nH]cc1NC(=O)c1c(F)cccc1F | binding, competition with immobilised ligand | 1 µM | 98% |
| C[C@@H]1CCN(c2nccc(-c3cnn4ncccc34)n2)C1 | binding | 1 µM | 70% |
